Screens as filed in PubChem BioAssay.
Shown are actives, neighbours in structure and some others; about 4.3% of the full set was active somewhere.
RBBP9 inh: blocks human serine hydrolase RBBP9; actives 0.2% (n = 220,000); O75884; recombinant RBBP9, FP-Rh probe fluorescence polarization; AID 1515; inhibition, % at 7.94 µM;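 active = inhibition above the campaign mean of all tested compounds plus 3 SD, cut at about 14% in these data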;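 note: plate controls were DMSO wells with RBBP9 for no effect and wells lacking RBBP9 protein for full effect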
Target sequence (O75884 whole entry, looked up): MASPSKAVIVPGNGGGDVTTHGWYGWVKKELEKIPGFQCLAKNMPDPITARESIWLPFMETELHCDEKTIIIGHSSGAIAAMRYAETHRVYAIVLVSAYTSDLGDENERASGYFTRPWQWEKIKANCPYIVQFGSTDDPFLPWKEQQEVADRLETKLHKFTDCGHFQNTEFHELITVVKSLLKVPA
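Test system: recombinant human RBBP9; Timing: 30 min then 45 min, 25 °C; Detection: fluorescence polarization; Control set: RBBP9 with DMSO as uninhibited control, no-protein wells as full inhibition; Compound dosing: one concentration, 7.94 µM nominal, 0.794% DMSO; Probe or stimulus: FP-Rh activity-based probe, 375 nM before mixing.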
UBC13 inh: blocks human UBC13 polyubiquitin chain formation | P61088 | TR-FRET | inhibition, % at 20 µM | actives 0.47% (n = 330,000) | AID 485273; in the data active = inhibition above about 45%, passing the limit was not always enough
SUMO HTRF inh: SUMOylation inhibition. P63279. HTRF SUMOylation assay, SAE1/SAE2 + UBC9, in vitro. inhibition, % at 35 µM. actives 0.36% (n = 290,000). AID 2006; in the data active = inhibition above about 50%, passing the limit was not always enough
ALR inh: human ALR oxidase inhibition via reduced H2O2. P55789. purified ALR, DTT oxidation, H2O2 HRP-luminol luminescence. inhibition, % (no concentration beside the values). actives 3.8% (n = 290,000). AID 485317;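 active = mean replicate inhibition above about 79%, with every replicate also reaching it, limit read from the data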
Target sequence (P55789 whole entry, looked up): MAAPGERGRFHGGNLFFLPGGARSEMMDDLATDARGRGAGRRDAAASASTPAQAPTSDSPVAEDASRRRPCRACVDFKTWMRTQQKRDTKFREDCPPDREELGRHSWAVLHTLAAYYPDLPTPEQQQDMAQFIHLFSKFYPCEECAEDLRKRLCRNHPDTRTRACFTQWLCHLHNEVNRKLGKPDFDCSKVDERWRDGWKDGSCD
Rin1-Abl PPI inh: inhibitors of human Rin1-Abl protein interaction | TR-FRET Rin1/Abl binding, biochemical | inhibition, % at 7.35 µM | actives 0.4% (n = 360,000) | AID 588664; in the data active = inhibition above about 5%, passing the limit was not always enough
PREPL inhibitor: human PREPL enzyme inhibition. Q4J6C6. actives 0.68% (n = 320,000). inhibition, % at 5.96 µM. recombinant PREPL, fluorescence polarization activity-based probe; in the data active = inhibition above about 43%;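 note: 0% = enzyme with DMSO and 100% = wells lacking enzyme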
Rin1-Abl confirm: Rin1-Abl interaction inhibition confirmation; shares compounds with Rin1-Abl PPI inh; TR-FRET Rin1-Abl binding, purified proteins; inhibition, % at 7.35 µM; actives 49% (n = 1,300); AID 602124
GFP quencher: GFP fluorescence interference artifact. inhibitors/quenchers counterscreen. actives 8.5% (n = 1,300). AID 602125. shares compounds with Rin1-Abl PPI inh. inhibition, % at 6.75 µM;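 note: ABL1-eGFP fusion protein alone without its partner RIN1-SBP; 0% = protein with vehicle and 100% = wells lacking protein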
GFP quench DR: GFP fluorescence interference dose response; shares compounds with Rin1-Abl PPI inh; GFP fluorescence interference/quenching counterscreen; IC50, µM; 230 tested, under 10 active; AID 602182; call rule not given here;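 note: ABL1-eGFP fusion protein alone without its RIN1 binding partner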
The depositor's hits bear a star. Cut-off read from the data, not from the text of the source, unless noted: active = inhibition above about 6.5%; inactive = the rest.

`CCc1nnc(NC(=O)CSc2ccc(-c3ccco3)nn2)s1` gave RBBP9 inh 1, UBC13 inh -7, SUMO HTRF inh 28, ALR inh -5, Rin1-Abl PPI inh -6 and PREPL inhibitor 5.
For Cc1cnc(NC(=O)C(C)N2CCN(C)CC2)s1 (centres undefined) the results were RBBP9 inh -7, UBC13 inh -8, SUMO HTRF inh 3, ALR inh -8, Rin1-Abl PPI inh 6.7*, PREPL inhibitor 8, Rin1-Abl confirm 1 and GFP quencher -1.
`COc1ccc(N2CCN(CCOc3ccc4c(C)cc(=O)oc4c3)CC2)cc1` gave RBBP9 inh -3, UBC13 inh -11, SUMO HTRF inh 18, ALR inh 10, Rin1-Abl PPI inh -2 and PREPL inhibitor 10.
Screening CC(C)CN(C(=O)COC(=O)COc1ccc2c(c1)CCC2)c1c(N)n(Cc2ccccc2)c(=O)[nH]c1=O returned UBC13 inh 2, ALR inh -11, Rin1-Abl PPI inh 1 and PREPL inhibitor 2.
COc1ccc(CCNC(=O)CSc2nc3[nH]ncc3c(=O)n2-c2ccccc2Br)cc1OC was read as RBBP9 inh 0, UBC13 inh -9, SUMO HTRF inh 9, ALR inh -8, Rin1-Abl PPI inh 8.2*, PREPL inhibitor 1, Rin1-Abl confirm 8.6* and GFP quencher -4.
For O=c1cc(-c2ccc(O)c(O)c2)oc2cc(O)c([C@@H]3O[C@H](CO)[C@@H](O)[C@H](O)[C@H]3O)c(O)c12 the results were UBC13 inh -16, ALR inh 99*, Rin1-Abl PPI inh 22*, PREPL inhibitor 20, Rin1-Abl confirm 28* and GFP quencher 10*.
COc1ccc(OC)c(C(=O)NC(CC(N)=O)c2ccc(NCCN3CCCCC3)c([N+](=O)[O-])c2)c1 (centres undefined) was read as UBC13 inh -14, SUMO HTRF inh 3, Rin1-Abl PPI inh -1 and PREPL inhibitor 2.
For Cc1cc(C)nc(NN2C(=O)C=CC2=O)n1 the results were UBC13 inh -5, SUMO HTRF inh 8, Rin1-Abl PPI inh 0 and PREPL inhibitor 13.
`COc1ccc(Nc2cc(C)nc(N3CCN(C(=O)c4ccc5c(c4)OCO5)CC3)n2)cc1` gave UBC13 inh 3, ALR inh -2, Rin1-Abl PPI inh 0 and PREPL inhibitor 9.
CC(=O)Nc1cccc(-c2ccnc3c2CC(C)(C(=O)NCc2ccc(N(C)C)cc2)O3)c1 (centres undefined) was read as Rin1-Abl PPI inh 6.7*, Rin1-Abl confirm 6 and GFP quencher -2.
Screening Cc1ccc(C(=O)NCC(=O)N2CCC(Cc3ccccc3)CC2)cc1 returned UBC13 inh 2, SUMO HTRF inh 9, ALR inh -2, Rin1-Abl PPI inh 0 and PREPL inhibitor -5.
For Cc1nn(CC(=O)Nc2ccc3c(c2)nc2n3CCOC2)c(=O)c2ccccc12 the results were RBBP9 inh 1, UBC13 inh -3, SUMO HTRF inh 3, ALR inh -9, Rin1-Abl PPI inh 10*, PREPL inhibitor -2, Rin1-Abl confirm -1 and GFP quencher 1.
`CC(NC(=O)C12CC3CC(CC(C3)C1)C2)C(=O)N/N=C/C1=C(N2CCOCC2)C(=C\c2ccccc2)/CC1` (centres undefined) gave RBBP9 inh 1, UBC13 inh -15, SUMO HTRF inh 11, ALR inh -1, Rin1-Abl PPI inh -1 and PREPL inhibitor 17.
For CCN(CC)C(=O)CSc1ncnc2sc(C)c(C)c12 the results were RBBP9 inh 8, UBC13 inh 3, SUMO HTRF inh 16, ALR inh 2, Rin1-Abl PPI inh 2 and PREPL inhibitor 3.
